Calls of active or inactive are those of the source. The rule behind the calls is not given here.
Tests used:
[1] = biological target: Sodium- and chloride-dependent GABA transporter 1 (Homo sapiens) (UniProt P30531); conditions: 1 uM
[2] = biological target: Sodium- and chloride-dependent GABA transporter 1 (Homo sapiens) (UniProt P30531); conditions: 100 nM
[3] = biological target: Sodium- and chloride-dependent GABA transporter 1 (Homo sapiens) (UniProt P30531); test: Inhibition of human GAT1 expressed in HEK293 cells assessed as reduction in [3H]GABA uptake preincubated for 25 mins followed by [3H]GABA addition and measured after 4 mins by liquid scintillation counting method; assay type: cell-based
[4] = biological target: Sodium- and chloride-dependent GABA transporter 1 (Homo sapiens) (UniProt P30531); test: (§1) Non-competitive inhibition of human GAT1 expressed in COS cells assessed as reduction in [2H6]GABA uptake by measuring [2H6]GABA Bmax at 10 uM preincubated for 25 mins followed by [2H6]GABA addition and measured after 4 mins […] (reference value: 79.5 +/- 5 pmol/mg); assay type: cell-based
[5] = biological target: T1, GABA transporter 4 (Mus musculus) (UniProt P31650); test: Inhibition of mouse GAT4 expressed in HEK293 cells assessed as reduction in [3H]GABA uptake at 100 uM preincubated for 25 mins followed by [3H]GABA addition and measured after 4 mins by liquid scintillation counting method relative to control; assay type: cell-based
T1 sequence (whole entry): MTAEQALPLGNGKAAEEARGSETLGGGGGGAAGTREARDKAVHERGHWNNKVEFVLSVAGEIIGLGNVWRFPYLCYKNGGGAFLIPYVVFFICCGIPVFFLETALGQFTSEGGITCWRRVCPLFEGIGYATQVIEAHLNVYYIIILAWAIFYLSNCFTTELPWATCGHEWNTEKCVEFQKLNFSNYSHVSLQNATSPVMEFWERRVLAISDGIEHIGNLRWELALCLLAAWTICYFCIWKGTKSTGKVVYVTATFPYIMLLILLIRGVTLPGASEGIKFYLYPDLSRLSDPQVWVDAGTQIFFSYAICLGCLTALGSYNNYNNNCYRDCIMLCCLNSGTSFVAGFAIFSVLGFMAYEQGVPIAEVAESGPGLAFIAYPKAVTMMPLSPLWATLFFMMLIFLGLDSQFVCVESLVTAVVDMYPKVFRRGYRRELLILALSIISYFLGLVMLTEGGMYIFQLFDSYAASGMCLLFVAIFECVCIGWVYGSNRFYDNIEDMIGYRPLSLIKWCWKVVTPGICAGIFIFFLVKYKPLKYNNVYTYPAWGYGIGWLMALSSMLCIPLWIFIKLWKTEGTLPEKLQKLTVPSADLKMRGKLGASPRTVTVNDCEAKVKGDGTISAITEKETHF

[6] = test system: Slc6a13 GABA transporter mGAT3 (Mus musculus); test: Inhibition of mouse GAT3 expressed in HEK293 cells assessed as reduction in [3H]GABA uptake at 100 uM preincubated for 25 mins followed by [3H]GABA addition and measured after 4 mins by liquid scintillation counting method relative to control
[7] = biological target: Sodium- and chloride-dependent GABA transporter 1 (Mus musculus) (UniProt P31648); test: Inhibition of NO711 binding to mouse GAT1 expressed in HEK293 cell membranes assessed as residual binding at 1 uM preincubated for 4 hrs followed by NO711 addition and measured after 40 mins by LC-ESI-MS/MS analysis relative to control
Summary of the method: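 Single hydrazones formed in situ in the presence of mouse GAT1 from one aldehyde (1.0 µM) and hydrazine (200 µM). Formation ran 4 h, then NO711 MS marker was added for 40 min. Specifically bound NO711 was freed from the target and quantified by LC-ESI-MS/MS. Results are % remaining specific binding, means±SD of four replicates.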

[8] = biological target: Sodium- and chloride-dependent GABA transporter 1 (Mus musculus) (UniProt P31648); test: Inhibition of mouse GAT1 expressed in HEK293 cells assessed as reduction in [3H]GABA uptake at 100 uM preincubated for 25 mins followed by [3H]GABA addition and measured after 4 mins by liquid scintillation counting method relative to control; assay type: cell-based
[9] = test system: Betaine/GABA transporter BGT1 (Mus musculus); test: Inhibition of mouse GAT2 expressed in HEK293 cells assessed as reduction in [3H]GABA uptake at 100 uM preincubated for 25 mins followed by [3H]GABA addition and measured after 10 mins by liquid scintillation counting method relative to control
[10] = biological target: Sodium- and chloride-dependent GABA transporter 1 (Homo sapiens) (UniProt P30531); test: as §1, with “1” for “10”; assay type: cell-based

Sequence of Sodium- and chloride-dependent GABA transporter 1 (Homo sapiens) (P30531 whole entry, looked up): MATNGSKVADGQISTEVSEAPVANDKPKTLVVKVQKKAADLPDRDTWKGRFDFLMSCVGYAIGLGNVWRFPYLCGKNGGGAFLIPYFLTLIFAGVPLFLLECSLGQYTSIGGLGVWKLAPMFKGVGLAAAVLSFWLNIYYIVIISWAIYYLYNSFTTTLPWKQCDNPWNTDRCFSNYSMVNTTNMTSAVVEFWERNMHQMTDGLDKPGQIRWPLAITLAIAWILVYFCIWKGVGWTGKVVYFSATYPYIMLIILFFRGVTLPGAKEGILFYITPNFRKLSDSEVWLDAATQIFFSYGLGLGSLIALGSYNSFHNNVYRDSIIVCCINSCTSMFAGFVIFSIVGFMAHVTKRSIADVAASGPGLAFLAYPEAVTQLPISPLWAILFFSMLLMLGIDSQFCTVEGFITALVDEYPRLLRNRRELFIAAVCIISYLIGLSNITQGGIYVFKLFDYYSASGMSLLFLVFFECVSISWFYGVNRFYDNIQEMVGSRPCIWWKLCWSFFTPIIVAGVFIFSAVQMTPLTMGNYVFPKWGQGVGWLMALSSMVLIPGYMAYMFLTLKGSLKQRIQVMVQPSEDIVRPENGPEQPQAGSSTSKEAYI

Compound	Bmax [1] [pmol/mg]	Bmax [2] [pmol/mg]	inhibition [3]	Bmax [4] [pmol/mg]	inhibition [5] [%]	inhibition [6] [%]	Activity [7] [%]	inhibition [8] [%]	inhibition [9] [%]	Bmax [10] [pmol/mg]
Cc1ccsc1C(=CCCN1CCC[C@@H](C(=O)O)C1)c1sccc1C	81	79.9	Active							
O=C(O)[C@H]1CNC[C@@H](CN/N=C/c2ccc(-c3cc(C(F)(F)F)cc(C(F)(F)F)c3)o2)C1 (racemic)			Active	38.9	79	65	32	50	84	57.1
O=C(O)[C@H]1CNC[C@@H](CN/N=C/c2ccc(-c3cc(C(F)(F)F)ccc3Cl)o2)C1 (racemic)			Active		57	57	38		91	
O=C(O)[C@H]1CNC[C@@H](CN/N=C/c2ccc(-c3ccc(C(F)(F)F)cc3Cl)o2)C1 (racemic)			Active		53	59	40		65	
O=C(O)[C@H]1CNC[C@@H](CN/N=C/c2ccc(-c3cccc4ccccc34)o2)C1 (racemic)			Active	28.3			16		64	48.4
